Source: ChEMBL document CHEMBL1155811, “Bioactive brominated metabolites from the Red Sea sponge Pseudoceratina arabica” (2008)
Activity calls are given as the source filed them. No cut-off for these calls is given here.

Legend:
[1] = test system: Klebsiella pneumoniae; experiment: Antibacterial activity against Klebsiella pneumoniae ATCC 10032 assessed as inhibition zone at 1 mg after 24 hrs by agar diffusion method; type: functional; conditions: ATCC 10032, 24 h, read-out: IZ
How it was run: (§1)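 Agar diffusion (cup method). Each compound, 1 mg dissolved in 1 mL DMF; 100 µL of this solution was placed in cups cut in seeded agar. Plates were incubated at 37 °C for 24 h and the inhibition zone was measured.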

[2] = test system: HCT-116; experiment: Cytotoxicity against human HCT116 cells at 10 ug/mL by MTT assay; type: functional, cell-based
[3] = test system: Jejunum; experiment: Parasympatholytic activity in isolated rabbit jejunum assessed as decrease in nicotine-induced intestinal contraction; type: functional, tissue-based; conditions: Oryctolagus cuniculus
How it was run: (§2)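 Isolated rabbit jejunum. Compounds in distilled H2O (1.0 mg/mL stock), used at 1/1000 and 1/100 dilutions. Normal contractions recorded first. Then 0.1 mL nicotine (1/1000 dilution) or 10 gamma acetylcholine (0.1 mL of 1/10 000 dilution) added after the compound. Change in intestinal contraction recorded.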

[4] = test system: Heart; experiment: Parasympatholytic activity in isolated perfused rabbit heart assessed as decrease in nicotine-induced effect; type: functional, tissue-based; conditions: Oryctolagus cuniculus
How it was run: (§3)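 Rabbit heart perfused by modified Langendorff method. Normal contractions recorded and receptors (nicotinic, muscarinic, histaminergic, adrenergic) checked. Compound added at 1/100 dilution of 1.0 mg/mL aqueous stock. Then 0.1 mL nicotine (1/1000 dilution of 1 mL/100 mL H2O) or 10 gamma acetylcholine (0.1 mL of 1/10 000 dilution of 1 g/100 mL H2O) given; change in contraction recorded.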

[5] = test system: Heart; experiment: Parasympatholytic activity in isolated perfused rabbit heart assessed as decrease in 10gamma-acetylcholine induced effect; type: functional, tissue-based; conditions: Oryctolagus cuniculus; how it was run: as §3
[6] = test system: Jejunum; experiment: Parasympatholytic activity in isolated rabbit jejunum assessed as decrease in 10gamma-acetylcholine induced intestinal contraction; type: functional, tissue-based; conditions: Oryctolagus cuniculus; how it was run: as §2
[7] = test system: Staphylococcus aureus; experiment: Antibacterial activity against Staphylococcus aureus ATCC 6538P assessed as inhibition zone at 1 mg after 24 hrs by agar diffusion method; type: functional; conditions: read-out: IZ; how it was run: as §1
[8] = test system: Pseudomonas aeruginosa; experiment: Antibacterial activity against Pseudomonas aeruginosa ATCC 9027 assessed as inhibition zone at 1 mg after 24 hrs by agar diffusion method; type: functional; conditions: ATCC 9027, 24 h, read-out: IZ; how it was run: as §1
[9] = test system: Candida albicans; experiment: Antifungal activity against Candida albicans ATCC 2091 assessed as inhibition zone at 1 mg after 24 hrs by agar diffusion method; type: functional; conditions: ATCC 2091, 24 h, read-out: IZ
How it was run: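 Agar diffusion (cup) assay; Candida albicans ATCC 2091. Compound 1 mg dissolved in 1 mL DMF, 100 µL placed per cup; incubated 37 °C for 24 h; inhibition zone measured in mm.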

`COc1c(Br)cc(O)c(O)c1C=O` was tested. Which zone of inhibition at 1000 µg/disc [1] did it give?
Its zone of inhibition at 1000 µg/disc is 3 mm.

What about the Activity [2] of the same compound?
Its Activity is “Not toxic”.

For `C[N+]1=C2C=C(N)C(=O)c3[nH]cc(c32)CC1`, which Activity [2] is on record?
The Activity was “Not toxic”.

For `N#CC(=O)NCCCOc1c(Br)cc(CCN)cc1Br`, which Activity [2] is on record?
Its Activity is “Not toxic”.

For `NCCCOc1c(Br)cc(C(O)CN)cc1Br` (stereo not drawn), which Activity [2] is on record?
The Activity was “Not toxic”.

What does the source list for `NCCCOc1c(Br)cc(CCN)cc1Br`?
Activity [3]: Active; Activity [4]: Active; Activity [5]: Active; Activity [2]: Not toxic; Activity [6]: Active

With `CCOC(=O)c1c(O)c(O)cc(Br)c1OC` [CERATINOPHENOL A] as the compound, how does the zone of inhibition at 1000 µg/disc [7] read?
Its zone of inhibition at 1000 µg/disc is 7 mm.

And the zone of inhibition at 1000 µg/disc [1]?
The zone of inhibition at 1000 µg/disc was 3 mm.

And the zone of inhibition at 1000 µg/disc [8]?
The zone of inhibition at 1000 µg/disc was 4 mm.

And the zone of inhibition at 1000 µg/disc [9]?
Its zone of inhibition at 1000 µg/disc is 2 mm.

What about the Activity [2] of the same compound?
The Activity was “Not toxic”.

With `NCCc1cc(Br)c(OCCCNC(=O)C(N)=O)c(Br)c1` [MOLOKA'IAKITAMIDE] as the compound, how does the Activity [3] read?
The Activity was “Active”.

And the Activity [4]?
Its Activity is “Active”.

What about the Activity [5] of the same compound?
The Activity was “Active”.

And the zone of inhibition at 1000 µg/disc [9]?
Its zone of inhibition at 1000 µg/disc is 3 mm.

What about the Activity [2] of the same compound?
Its Activity is “Not toxic”.

What about the Activity [6] of the same compound?
The Activity was “Active”.

Which results are given for `COC1=C(Br)C[C@]2(OC=C1Br)ON=C(C(=O)NCCCOc1c(Br)cc(CCN)cc1Br)[C@@H]2O` [PSAMMAPLYSIN A]?
zone of inhibition at 1000 µg/disc [1]: 3 mm; Activity [2]: Not toxic
